Test results reported in PMC10238757 (Pharmacology Research & Perspectives, 2023).

Legend:
healthy participants [1] = assay: Safety and tolerability, multiple ascending dose; format: in vivo, human; settings: for Abdominal pain, n occurrences (% of cohort) / All-cause AEs Grade 2, n occurrences (% of cohort) / All-cause AEs Grade 3/4, n occurrences (% of cohort) / All-cause AEs, n occurrences (% of cohort) / Constipation, n occurrences (% of cohort) / Diarrhea, n occurrences (% of cohort) / Drug-related AEs Grade 2, n occurrences (% of cohort) / Drug-related AEs Grade 3/4, n occurrences (% of cohort) / Drug-related AEs, n occurrences (% of cohort) / Headache, n occurrences (% of cohort) / MDSD, n occurrences (% of cohort): N=7
How it was run: (§1)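 AEs in healthy participants given oral test compound or placebo, recorded with grade and relation to treatment. Laboratory analyses, clinical parameters and suicidality were also monitored. Observation ran 360 h after dosing. Summaries were descriptive, with no formal statistics; parts 1–2 blinded and placebo-controlled, part 3 open-label.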

healthy participants [2] = assay: Safety and tolerability, relative bioavailability and food effect; format: in vivo, human
How it was run: as §1

## C=C(C)[C@@H]1CC[C@]2(NCCN3CCS(=O)(=O)CC3)CC[C@]3(C)[C@H](CC[C@@H]4[C@@]5(C)CC=C(C6=CC[C@@](COc7ncccc7C#N)(C(=O)O)CC6)C(C)(C)[C@@H]5CC[C@]43C)[C@@H]12 [GSK'937]
Healthy participants [1]; MAD
  changes in laboratory analyses, clinical parameters, or suicidality: No significant changes
  deaths or SAEs: no deaths or SAEs
Healthy participants [1]; MAD 25 mg QD
  Abdominal pain, n occurrences (% of cohort): 0
  All-cause AEs Grade 2, n occurrences (% of cohort): 0
  All-cause AEs Grade 3/4, n occurrences (% of cohort): 0
  All-cause AEs, n occurrences (% of cohort): 0
  Constipation, n occurrences (% of cohort): 0
  Diarrhea, n occurrences (% of cohort): 0
  Drug-related AEs Grade 2, n occurrences (% of cohort): 0
  Drug-related AEs Grade 3/4, n occurrences (% of cohort): 0
  Drug-related AEs, n occurrences (% of cohort): 0
  Headache, n occurrences (% of cohort): 0
  MDSD, n occurrences (% of cohort): 0
Healthy participants [1]; MAD 50 mg QD
  Abdominal pain, n occurrences (% of cohort): 0
  All-cause AEs Grade 2, n occurrences (% of cohort): 1 (14)
  All-cause AEs Grade 3/4, n occurrences (% of cohort): 0
  All-cause AEs, n occurrences (% of cohort): 3 (29)
  Constipation, n occurrences (% of cohort): 0
  Diarrhea, n occurrences (% of cohort): 0
  Drug-related AEs Grade 2, n occurrences (% of cohort): 0
  Drug-related AEs Grade 3/4, n occurrences (% of cohort): 0
  Drug-related AEs, n occurrences (% of cohort): 0
  Headache, n occurrences (% of cohort): 1 (14)
  MDSD, n occurrences (% of cohort): 1 (14)
Healthy participants [1]; MAD 100 mg QD
  Abdominal pain, n occurrences (% of cohort): 0
  All-cause AEs Grade 2, n occurrences (% of cohort): 0
  All-cause AEs Grade 3/4, n occurrences (% of cohort): 0
  All-cause AEs, n occurrences (% of cohort): 8 (71)
  Constipation, n occurrences (% of cohort): 0
  Diarrhea, n occurrences (% of cohort): 0
  Drug-related AEs Grade 2, n occurrences (% of cohort): 0
  Drug-related AEs Grade 3/4, n occurrences (% of cohort): 0
  Drug-related AEs, n occurrences (% of cohort): 1 (14)
  Headache, n occurrences (% of cohort): 0
  MDSD, n occurrences (% of cohort): 1 (14)
Healthy participants [1]; MAD 500 mg QW
  Abdominal pain, n occurrences (% of cohort): 1 (14)
  All-cause AEs Grade 2, n occurrences (% of cohort): 0
  All-cause AEs Grade 3/4, n occurrences (% of cohort): 0
  All-cause AEs, n occurrences (% of cohort): 7 (57)
  Constipation, n occurrences (% of cohort): 0
  Drug-related AEs Grade 2, n occurrences (% of cohort): 0
  Drug-related AEs Grade 3/4, n occurrences (% of cohort): 0
  Drug-related AEs, n occurrences (% of cohort): 3 (43)
  Headache, n occurrences (% of cohort): 0
  MDSD, n occurrences (% of cohort): 1 (14)
Healthy participants [2]; 100 mg PiB fed, N=15
  Abdominal pain, n occurrences (% of cohort): 0
  All-cause AEs Grade 2, n occurrences (% of cohort): 0
  All-cause AEs Grade 3/4, n occurrences (% of cohort): 0
  All-cause AEs, n occurrences (% of cohort): 2 (13)
  Constipation, n occurrences (% of cohort): 0
  Diarrhea, n occurrences (% of cohort): 0
  Drug-related AEs Grade 2, n occurrences (% of cohort): 0
  Drug-related AEs Grade 3/4, n occurrences (% of cohort): 0
  Drug-related AEs, n occurrences (% of cohort): 0
  Headache, n occurrences (% of cohort): 0
  MDSD, n occurrences (% of cohort): 0
Healthy participants [2]; 100 mg tablet fasted, N=15
  Abdominal pain, n occurrences (% of cohort): 0
  All-cause AEs Grade 2, n occurrences (% of cohort): 2 (13)
  All-cause AEs Grade 3/4, n occurrences (% of cohort): 0
  All-cause AEs, n occurrences (% of cohort): 7 (40)
  Constipation, n occurrences (% of cohort): 0
  Diarrhea, n occurrences (% of cohort): 0
  Drug-related AEs Grade 2, n occurrences (% of cohort): 0
  Drug-related AEs Grade 3/4, n occurrences (% of cohort): 0
  Drug-related AEs, n occurrences (% of cohort): 0
  Headache, n occurrences (% of cohort): 2 (13)
  MDSD, n occurrences (% of cohort): 0
Healthy participants [2]; 100 mg tablet fed, N=17
  Abdominal pain, n occurrences (% of cohort): 0
  All-cause AEs Grade 2, n occurrences (% of cohort): 3 (12)
  All-cause AEs Grade 3/4, n occurrences (% of cohort): 0
  All-cause AEs, n occurrences (% of cohort): 7 (24)
  Constipation, n occurrences (% of cohort): 0
  Diarrhea, n occurrences (% of cohort): 0
  Drug-related AEs Grade 2, n occurrences (% of cohort): 0
  Drug-related AEs Grade 3/4, n occurrences (% of cohort): 0
